In ChEMBL document CHEMBL1125231, “Synthesis, peroxidating ability, and antineoplastic evaluation of 1-[(aminoalkyl)amino]-4-hydroxy-10-imino-9-anthracenones” (J Med Chem, 1991):
Values after ≈ are worked out from the molar mass of the structure shown.

Assays:
[1] = test system: L1210; assay: Effective concentration against inhibition of L1210 mouse leukemia cells in tissue culture; assay type: functional, cell-based
In short: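 L1210 mouse leukemia cells seeded at 0.05 × 10^6 cells/mL. Compounds, as hydrochlorides dissolved in 50% ethanol, added at four concentrations. Growth over 48 h measured by cellular protein content. EC50 taken as the concentration giving 50% inhibition of 48-h growth.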

[2] = The capacity to stimulate NADH oxidation was determined.; assay type: functional
In short: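 Cell-free NADH oxidation in 1 mL of 0.05 M Tris-HCl, pH 7.2, with 100 µM compound (hydrochloride), 100 µM NADH and 1 unit/mL NADH dehydrogenase. NADH consumption started by adding the enzyme. Rate expressed as µmol/min.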

[3] = test system: P388; assay: In vivo inhibitory activity against P388 murine leukemia cells and the ratio of medium survival time expressed as percent of untreated controls (%T/C) at dose of 80 mg/kg (7/7*); assay type: functional, Mus musculus
[4] = test system: P388; assay: In vivo inhibitory activity against P388 murine leukemia cells and the ratio of medium survival time expressed as percent of untreated controls (%T/C) at doses of 10,5,2,5 mg/kg (7/7*); assay type: functional, Mus musculus
[5] = test system: P388; assay: In vivo inhibitory activity against P388 murine leukemia cells and the ratio of medium survival time expressed as percent of untreated controls (%T/C) at doses of 40,20mg/kg (7/7*); assay type: functional, Mus musculus
[6] = test system: P388; assay: In vivo inhibitory activity against P388 murine leukemia cells and the ratio of medium survival time expressed as percent of untreated controls (%T/C) at dose of 12.5 mg/kg (6/6*); assay type: functional, Mus musculus
[7] = test system: P388; assay: In vivo inhibitory activity against P388 murine leukemia cells and the ratio of medium survival time expressed as percent of untreated controls (%T/C) at dose of 25 mg/kg (6/6*); assay type: functional, Mus musculus
[8] = test system: P388; assay: In vivo inhibitory activity against P388 murine leukemia cells and the ratio of medium survival time expressed as percent of untreated controls (%T/C) at dose of 3.12 mg/kg (6/6*); assay type: functional, Mus musculus
[9] = test system: P388; assay: In vivo inhibitory activity against P388 murine leukemia cells and the ratio of medium survival time expressed as percent of untreated controls (%T/C) at dose of 6.25 mg/kg (6/6*); assay type: functional, Mus musculus
[10] = test system: P388; assay: In vivo inhibitory activity against P388 murine leukemia cells and the ratio of medium survival time expressed as percent of untreated controls (%T/C) at dose of 12.5 mg/kg (7/7*); assay type: functional, Mus musculus
[11] = test system: P388; assay: In vivo inhibitory activity against P388 murine leukemia cells and the ratio of medium survival time expressed as percent of untreated controls (%T/C) at dose of 25 mg/kg (7/7*); assay type: functional, Mus musculus
[12] = test system: P388; assay: In vivo inhibitory activity against P388 murine leukemia cells and the ratio of medium survival time expressed as percent of untreated controls (%T/C) at doses of 6.25,3.12,1.56mg/kg (7/7*); assay type: functional, Mus musculus
[13] = test system: P388; assay: In vivo inhibitory activity against P388 murine leukemia cells and the ratio of medium survival time expressed as percent of untreated controls (%T/C) at dose of 50 mg/kg (7/7*); assay type: functional, Mus musculus
[14] = test system: P388; assay: In vivo inhibitory activity against P388 murine leukemia cells and the ratio of medium survival time expressed as percent of untreated controls (%T/C) at dose of 10 mg/kg (6/6*); assay type: functional, Mus musculus
[15] = test system: P388; assay: In vivo inhibitory activity against P388 murine leukemia cells and the ratio of medium survival time expressed as percent of untreated controls (%T/C) at dose of 2.5 mg/kg (6/6*); assay type: functional, Mus musculus
[16] = test system: P388; assay: In vivo inhibitory activity against P388 murine leukemia cells and the ratio of medium survival time expressed as percent of untreated controls (%T/C) at dose of 20 mg/kg (6/6*); assay type: functional, Mus musculus
[17] = test system: P388; assay: In vivo inhibitory activity against P388 murine leukemia cells and the ratio of medium survival time expressed as percent of untreated controls (%T/C) at dose of 80 mg/kg (5/6*); assay type: functional, Mus musculus
[18] = test system: P388; assay: In vivo inhibitory activity against P388 murine leukemia cells and the ratio of medium survival time expressed as percent of untreated controls (%T/C) at dose of 40 mg/kg (6/6*); assay type: functional, Mus musculus
[19] = test system: P388; assay: In vivo inhibitory activity against P388 murine leukemia cells and the ratio of medium survival time expressed as percent of untreated controls (%T/C) at dose of 5 mg/kg (6/6*); assay type: functional, Mus musculus
[20] = test system: P388; assay: In vivo inhibitory activity against P388 murine leukemia cells and the ratio of medium survival time expressed as percent of untreated controls (%T/C) at dose of 10 mg/kg (7/7*); assay type: functional, Mus musculus
[21] = test system: P388; assay: In vivo inhibitory activity against P388 murine leukemia cells and the ratio of medium survival time expressed as percent of untreated controls (%T/C) at doses of 80,40,20mg/kg (7/7*); assay type: functional, Mus musculus
[22] = test system: P388; assay: In vivo inhibitory activity against P388 murine leukemia cells and the ratio of medium survival time expressed as percent of untreated controls (%T/C) at dose of 2.5 mg/kg (7/7*); assay type: functional, Mus musculus
[23] = test system: P388; assay: In vivo inhibitory activity against P388 murine leukemia cells and the ratio of medium survival time expressed as percent of untreated controls (%T/C) at dose of 5 mg/kg (7/7*); assay type: functional, Mus musculus
[24] = test system: P388; assay: In vivo inhibitory activity against P388 murine leukemia cells and the ratio of medium survival time expressed as percent of untreated controls (%T/C) at dose of 15 mg/kg (7/7*); assay type: functional, Mus musculus
[25] = test system: P388; assay: In vivo inhibitory activity against P388 murine leukemia cells and the ratio of medium survival time expressed as percent of untreated controls (%T/C) at dose of 7.5 mg/kg (7/7*); assay type: functional, Mus musculus
[26] = test system: P388; assay: In vivo inhibitory activity against P388 murine leukemia cells and the ratio of medium survival time expressed as percent of untreated controls (%T/C) at doses of 60,30mg/kg (7/7*); assay type: functional, Mus musculus
[27] = test system: P388; assay: In vivo inhibitory activity against P388 murine leukemia cells and the ratio of medium survival time expressed as percent of untreated controls (%T/C) at dose of 3.78, 1.87 mg/kg (7/7*); assay type: functional, Mus musculus

In the case of `COc1cccc2c1C(=N)c1c(O)ccc(NCCNCCO)c1C2=O`, the EC50 [1] is reported as 2.8 µg/mL (≈ 7.88 µM).

Compound `CN(C)CCNc1ccc(O)c2c1C(=O)c1ccccc1C2=N` has an EC50 [1] of 2.21 µg/mL (≈ 7.14 µM), an NADH oxidn [2] of 17.7 µM/min and a T/C [3] of 125%. The T/C [4] was 92% and the T/C [5] was 100%.

With `O=C1c2ccccc2C(=O)c2c(NCCNCCO)ccc(NCCNCCO)c21` [AMETANTRONE] the EC50 [1] was 0.21 µg/mL (≈ 0.509 µM), the NADH oxidation [2] was 28.9 µM/min and the T/C [6] was 300%. The T/C [7] was 200%, the T/C [8] was 190% and the T/C [9] was 210%.

For `O=C1c2ccccc2C(=O)c2c(NCCNCCO)ccc(O)c21`, the EC50 [1] was 0.27 µg/mL (≈ 0.827 µM), the NADH oxidation [2] was 28.9 µM/min and the T/C [10] was 109%. It also gave a T/C [11] of 117%, a T/C [12] of 100% and a T/C [13] of 127%.

Compound `N=C1c2ccccc2C(=O)c2c(NCCN)ccc(O)c21` has an EC50 [1] of 0.89 µg/mL (≈ 3.16 µM), an NADH oxidn [2] of 20.9 µM/min and a T/C [14] of 118%. It also gave a T/C [15] of 100%, a T/C [16] of 109% and a T/C [17] of 55%. It also gave a T/C [18] of 118% and a T/C [19] of 109%.

Work on `NCCNc1ccc(O)c2c1C(=O)c1ccccc1C2=O` yielded an EC50 [1] of 0.24 µg/mL (≈ 0.85 µM) and an NADH oxidation [2] of 25.7 µM/min.

For `N=C1c2ccccc2C(=O)c2c(NCCNCCO)ccc(O)c21`, the EC50 [1] was 1.43 µg/mL (≈ 4.4 µM), the NADH oxidn [2] was 19.3 µM/min and the T/C [20] was 150%. The T/C [21] was 160%, the T/C [22] was 120% and the T/C [23] was 130%.

For `CN(C)CCNc1ccc(O)c2c1C(=O)c1ccccc1C2=O`, the EC50 [1] was 0.33 µg/mL (≈ 1.06 µM), the NADH oxidation [2] was 25.7 µM/min and the T/C [24] was 109%. The T/C [25] was 100%, the T/C [26] was 117% and the T/C [27] was 91%.
